Assay results reported in publication PMC2692659 (Cellular signalling, 2009).
Each block holds one molecule with its values, some of them ahead of it. Where a SMILES comes first, the peptide text is derived from it.

Experiments:
[1] = system: ASAP1; experiment: Effect of coatomer and p25 on ASAP1 GAP activity; type: biochemical; conditions: 1 nM ASAP1, 3 min 30°C
Summary of the method: (§1)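 GAP enzyme was Arf GAP2 [1–521]-His6 or His10-[325–724]ASAP1. Mixtures held 0.6 μM [α32P]GTP•Arf1 on PI4P LUVs extruded through 0.03 μm pores, with or without 124 nM coatomer and 25 μM p25 peptide. Fraction of GTP hydrolysed in 3 min at 30 °C was measured.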

[2] = biological target: T1, Arf GAP2 (Homo sapiens, UniProt Q8N6H7); experiment: Coatomer titration in Arf GAP2 GAP assay; type: biochemical
T1 sequence (Q8N6H7 whole entry): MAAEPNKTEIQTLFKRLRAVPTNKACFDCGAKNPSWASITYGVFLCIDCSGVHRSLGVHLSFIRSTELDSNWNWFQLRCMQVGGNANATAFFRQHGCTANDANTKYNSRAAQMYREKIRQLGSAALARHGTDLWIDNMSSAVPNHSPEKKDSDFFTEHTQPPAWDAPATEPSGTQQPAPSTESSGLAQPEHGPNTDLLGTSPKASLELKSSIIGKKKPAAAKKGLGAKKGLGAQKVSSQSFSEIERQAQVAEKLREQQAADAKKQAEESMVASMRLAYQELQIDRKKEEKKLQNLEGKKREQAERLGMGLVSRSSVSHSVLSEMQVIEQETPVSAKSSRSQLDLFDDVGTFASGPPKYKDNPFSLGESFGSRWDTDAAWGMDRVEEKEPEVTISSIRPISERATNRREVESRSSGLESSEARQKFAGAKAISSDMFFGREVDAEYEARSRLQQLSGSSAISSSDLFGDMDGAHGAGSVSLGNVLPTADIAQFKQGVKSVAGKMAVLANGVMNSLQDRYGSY
Summary of the method: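 Coatomer was titrated into reactions with 11.4 nM Arf GAP2 [1–521]-His6, 0.6 μM [α32P]GTP•myrArf1 and 25 μM p25 peptide. LUVs contained PI4P and were extruded through 1.0 or 0.03 μm pores. Reactions ran 3 min at 30 °C. Read-out was hydrolysis of Arf1-bound GTP.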

[3] = biological target: T1, Arf GAP2; experiment: Saturation kinetics, tryptophan fluorescence based assay; type: biochemical; conditions: 25 μM peptide, 124 nM coatomer, LUVs 0.03 μm
Summary of the method: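 myrArf1•GTP was titrated into reactions with 114 nM Arf GAP2 [1–521]-His6, 124 nM coatomer and PI4P LUVs (0.03 μm pores), with or without 25 μM p25 peptide. GTP→GDP conversion was followed by tryptophan fluorescence. Readings were corrected for time-dependent fluorescence change of Arf GAP2 ± coatomer. Initial rates were fit to Michaelis-Menten and Hill equations; kcat came from Vmax.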

[4] = biological target: T1, Arf GAP2; experiment: Time dependence; type: biochemical
[5] = system: Arf GAP2; experiment: Effect of p25 on Arf GAP2 with and without coatomer; type: biochemical; conditions: 3 min 30°C
Summary of the method: as §1

[6] = biological target: T1, Arf GAP2; experiment: Saturation kinetics following [α^32P]GTP hydrolysis; type: biochemical; conditions: 25 μM peptide, 124 nM coatomer, LUVs 0.03 μm
Summary of the method: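 Saturation kinetics used [α32P]GTP•Arf1, titrated into reactions with 10 nM Arf GAP2 [1–521]-His6 and 124 nM coatomer, with or without 25 μM p25 peptide. LUVs contained PI4P and were extruded through 0.03 μm pores. Reactions stopped after 3 min at 30 °C. Data were fit to Michaelis-Menten and Hill equations, with kcat calculated from Vmax; three experiments.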

[7] = system: Arf GAP1; experiment: Effect of p25 on Arf GAP1 with and without coatomer; type: biochemical; conditions: 25 μM p25, 28 nM Arf GAP1, 124 nM coatomer, 3 min 30°C
[8] = biological target: T1, Arf GAP2; experiment: Cargo peptide titration in coatomer-dependent GAP assay; type: biochemical; conditions: for effect of peptide on Arf GAP2 activity: LUVs PI4P 0.03 μm, 3 min 30 °C
Summary of the method: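 Arf GAP2 [1–521]-His6 (E. coli, refolded from inclusion bodies) at 11.4 nM, with 124 nM rat-liver coatomer. Substrate was 0.6 μM [α32P]GTP•myrArf1 on PI4P LUVs extruded through 0.03 μm pores. p23, p24 or p25 cytoplasmic-tail peptides (p25 also palmitoyl- or WRM-extended) were titrated in. Reactions ran 3 min at 30 °C. Palmitoyl-peptide data were fit to one-site binding with offset; duplicate experiments.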

[9] = biological target: T1, Arf GAP2; conditions: tryptophan fluorescence assay; ref [33]; cited from earlier work
[10] = system: coatomer; conditions: ref [18]; cited from earlier work
[11] = Protein binding to LUVs; conditions: 1 μM Arf GAP2; 5 min, 30°C; Coomassie Blue; not shown
Summary of the method: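 Sucrose-loaded LUVs (1 mM total lipid), extruded through 0.03 or 1 μm pores, were incubated with purified Arf GAP2 (1 μM) for 5 min at 30 °C. Vesicles were pelleted at 100,000 × g for 15 min at 4 °C. Bound protein was resolved by SDS-PAGE and stained with Coomassie Blue.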

[12] = system: [α^32P]GTP•Arf1 (myrArf1); experiment: GAP assay: Arf GAP titration, hydrolysis of [α^32P]GTP bound to myrArf1; type: biochemical, Human; conditions: for C50 (amount of Arf GAP needed for 50% of maximum observed hydrolysis) / Maximum GTP Hydrolysis: 0.6 μM [α^32P]GTP•Arf1, 3 min, 30 °C, mean ± SD, three experiments
[13] = biological target: T1, Arf GAP2; type: biochemical; conditions: for effect of phosphoinositide on Arf GAP2 activity: without coatomer
[14] = 11.4 nM Arf GAP2, 124 nM coatomer
[15] = LUVs 2.5% PI4P, 0.03 μm pores, 124 nM coatomer and 25 μM p25 where indicated
[16] = LUVs 2.5% PI4P, 1.0 μm pores, 124 nM coatomer and 25 μM p25 where indicated
[17] = LUVs 2.5% PIP2, 0.03 μm pores, 124 nM coatomer where indicated
[18] = LUVs 2.5% PIP2, 1.0 μm pores, 124 nM coatomer where indicated

Molecule: CC(C)C[C@H](NC(=O)[C@H](Cc1c[nH]cn1)NC(=O)[C@@H](N)CCCNC(=N)N)C(=O)N[C@@H](CCCCN)C(=O)N[C@@H](CO)C(=O)N[C@@H](Cc1ccccc1)C(=O)N[C@@H](Cc1ccccc1)C(=O)N[C@@H](CCC(=O)O)C(=O)N[C@@H](C)C(=O)N[C@@H](CCCCN)C(=O)N[C@@H](CCCCN)C(=O)N[C@@H](CC(C)C)C(=O)N[C@H](C(=O)O)C(C)C [p25] (H-RHLKSFFEAKKLV-OH; N-terminus and C-terminus assumed)
effect of p25 on ASAP1 with coatomer ([1]; 25 μM p25, 124 nM coatomer): coatomer-dependent inhibition was increased by p25
effect of p25 on ASAP1 without coatomer ([1]; 25 μM p25, no coatomer): no effect in the absence of coatomer
effect of p25 on coatomer dependence of Arf GAP2 activity ([2]; 25 μM p25, 11.4 nM Arf GAP2, 0.03 and 1.0 μm LUVs): increased the extent of hydrolysis
coatomer concentration at peak activity, with p25 ([2]; 25 μM p25 peptide, smaller LUVs, 11.4 nM Arf GAP2, 3 min, 30 °C): 100 nM
coatomer concentration below which p25 effect was greatest ([2]; smaller LUVs, 25 μM p25, 11.4 nM Arf GAP2): less than 250 nM
effect of p25 on kcat [3]: increased the kcat of the reaction
effect of p25 on time dependence of hydrolysis ([4]; 25 μM p25 with coatomer): accelerated hydrolysis
effect of p25 on Arf GAP2 with coatomer ([5]; 25 μM p25, 11.4 nM Arf GAP2, 124 nM coatomer): increased the activity in the samples containing both Arf GAP2 and coatomer
Arf GAP2 activity without coatomer ([5]; 25 μM p25, 11.4 nM Arf GAP2, no coatomer): No activity was detected in the absence of coatomer
effect of p25 on Arf GAP2 without coatomer ([5]; 25 μM p25, 3.4 μM Arf GAP2, no coatomer): had no effect
effect of p25 on kcat [6]: increased the kcat of the reaction
effect of p25 on Arf GAP1 [7]: stimulated by p25 when coatomer was present
EC50 [8]: 500 ± 200 nM
effect of peptide on Arf GAP2 activity [8, 14]: stimulated GAP activity
peptide concentration above which the effect decreased ([8]; concentrations greater than, 11.4 nM Arf GAP2, 124 nM coatomer): 25 to 50 µM

Molecule: phosphatidylinositol 4,5-bisphosphate [PIP2]
effect of phosphoinositide on Arf GAP2 activity [13]: affected the extent of hydrolysis but not the C50

Molecule: CC[C@H](C)[C@H](NC(=O)[C@H](CC(C)C)NC(=O)[C@H](CCCCN)NC(=O)[C@H](CCCCN)NC(=O)[C@H](C)NC(=O)[C@H](CCCCN)NC(=O)[C@H](Cc1ccccc1)NC(=O)[C@H](Cc1ccccc1)NC(=O)[C@H](CCCNC(=N)N)NC(=O)[C@H](CCCNC(=N)N)NC(=O)[C@H](CC(C)C)NC(=O)[C@@H](N)Cc1ccc(O)cc1)C(=O)N[C@@H](CCC(=O)O)C(=O)O [p23] (H-YLRRFFKAKKLIE-OH; N-terminus and C-terminus assumed)
effect of peptide on Arf GAP2 activity [8, 14]: stimulated GAP activity

B1: Arf GAP3: Arf GAP that functions with the coat protein coatomer (protein, UniProt Q9NP61 1-516, looked up)
ADP-ribosylation factor …: MGDPSKQDILTIFKRLRSVPTNKVCFDCGAKNPSWASITYGVFLCIDCSGSHRSLGVHLSFIRSTELDSNWSWFQLRCMQVGGNASASSFFHQHGCSTNDTNAKYNSRAAQLYREKIKSLASQATRKHGTDLWLDSCVVPPLSPPPKEEDFFASHVSPEVSDTAWASAIAEPSSLTSRPVETTLENNEGGQEQGPSVEGLNVPTKATLEVSSIIKKKPNQAKKGLGAKKGSLGAQKLANTCFNEIEKQAQAADKMKEQEDLAKVVSKEESIVSSLRLAYKDLEIQMKKDEKMNISGKKNVDSDRLGMGFGNCRSVISHSVTSDMQTIEQESPIMAKPRKKYNDDSDDSYFTSSSSYFDEPVELRSSSFSSWDDSSDSYWKKETSKDTETVLKTTGYSDRPTARRKPDYEPVENTDEAQKKFGNVKAISSDMYFGRQSQADYETRARLERLSASSSISSADLFEEPRKQPAGNYSLSSVLPNAPDMAQFKQGVRSVAGKLSVFANGVVTSIQDRYGS
binding to coatomer relative to Arf GAP1 [10]: bind coatomer more tightly than does Arf GAP1

Continued, in another order:

effect of peptide on Arf GAP2 activity [8, 14]: stimulated activity
Molecule: CSCC[C@H](NC(=O)[C@H](CCCNC(=N)N)NC(=O)[C@@H](N)Cc1c[nH]c2ccccc12)C(=O)N[C@@H](CCCNC(=N)N)C(=O)N[C@@H](Cc1c[nH]cn1)C(=O)N[C@@H](CC(C)C)C(=O)N[C@@H](CCCCN)C(=O)N[C@@H](CO)C(=O)N[C@@H](Cc1ccccc1)C(=O)N[C@@H](Cc1ccccc1)C(=O)N[C@@H](CCC(=O)O)C(=O)N[C@@H](C)C(=O)N[C@@H](CCCCN)C(=O)N[C@@H](CCCCN)C(=O)N[C@@H](CC(C)C)C(=O)N[C@H](C(=O)O)C(C)C (H-WRMRHLKSFFEAKKLV-OH)

effect of vesicle size on Arf GAP2 binding to LUVs [11]: did not detect an effect of vesicle size
Molecule: Arf GAP2: [1–521] Arf GAP2 His6 expressed in E. coli and purified from inclusion bodies
effect of coatomer and curvature on Arf GAP2 [9]: stimulated by coatomer but was not affected by curvature
binding to coatomer relative to Arf GAP1 [10]: bind coatomer more tightly than does Arf GAP1
first order rate constant, effect of vesicle size ([4]; 3.4 μM Arf GAP2, 0.6 μM myrArf1•GTP, no coatomer): three-fold greater on the smaller vesicles than on the larger vesicles
rate constant relative to kcat of Arf GAP1 ([4]; 3.4 μM Arf GAP2, no coatomer, kcat of Arf GAP1 from ref 22): less than 1/100
extent of hydrolysis at highest Arf GAP2 concentration ([12]; 3.4 μM Arf GAP2, no coatomer, footnote 1): 25% – 40
C50 (amount of Arf GAP needed for 50% of maximum observed hydrolysis) [12, 15]: > 500 nM
Maximum GTP Hydrolysis [12, 15]: 15 ± 1%
C50 (amount of Arf GAP needed for 50% of maximum observed hydrolysis) [12, 16]: > 500 nM
Maximum GTP Hydrolysis [12, 16]: 6.2 ± 1.2%
C50 (amount of Arf GAP needed for 50% of maximum observed hydrolysis) [12, 17]: > 500 nM
Maximum GTP Hydrolysis [12, 17]: 37 ± 5.2%
C50 (amount of Arf GAP needed for 50% of maximum observed hydrolysis) [12, 18]: > 500 nM
Maximum GTP Hydrolysis [12, 18]: 25 ± 2.0%
GAP activity compared to purified Arf GAP1 ([12]; no coatomer): little activity compared to purified Arf GAP1

reduction of C50 by PI4P ([13]; 124 nM coatomer present): 2 fold
effect of phosphoinositide on Arf GAP2 activity [13]: had no effect by itself
Molecule: phosphatidylinositol 4-phosphate [PI4P]
